Most compounds without a hit are left out; they make up all but 3% or so of the library.
UBC13 inh = UBC13 polyubiquitin chain formation inhibitors, primary screen, biochemical, TR-FRET, uHTS. inhibition, % at 20 µM. 330,000 compounds, 0.47% hits; in the data active = inhibition above about 45%, passing the limit was not always enough
Target sequence (P61088 whole entry, looked up): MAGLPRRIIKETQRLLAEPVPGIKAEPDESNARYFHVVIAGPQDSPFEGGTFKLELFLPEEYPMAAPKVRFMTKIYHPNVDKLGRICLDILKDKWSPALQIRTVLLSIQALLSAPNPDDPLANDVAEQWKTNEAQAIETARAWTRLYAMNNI
Apaf1 inhib = inhibitors of human Apaf-1 apoptosome, primary screen, biochemical, DEVD-Rh110 fluorescence, uHTS | AID 489030, 2010 | inhibition, % at 20 µM | reconstituted apoptosome caspase-3 activity | Apoptotic protease-activating factor 1 (Homo sapiens), O14727 | 330,000 compounds, 0.71% hits; active = inhibition of at least 40% at 20 µM;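 also: plate controls were DMSO wells for no effect and DEVD-CHO caspase inhibitor wells for full effect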
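System: Apoptosome proteins | Medium: Hepes pH 7.5 with detergent and BSA | Also added: Cytochrome c trigger plus (Z-DEVD)2-Rh110 caspase-3 substrate | Incubation: 30 min compound preincubation, 50 min activation, room temperature | Detection: Rhodamine 110 fluorescence at Ex 480/Em 540 nm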
SENP7 block = SENP7 protease inhibitors, primary screen, biochemical, luminescence, uHTS; recombinant SENP7, Z-RLRGG-aminoluciferin luminescence, 40 min; inhibition, % at 5 µM; 330,000 compounds, 1.5% hits; AID 434973, 2010;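 active = inhibition above about 50% at the single test dose, limit read from the data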;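 also: plate controls were DMSO with enzyme for no effect and no enzyme buffer wells for full effect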
SENP8 block-1 = SENP8 protease inhibitors, primary screen, biochemical, luminescence; 330,000 compounds, 1.2% hits; purified SENP8, Z-RLRGG-aminoluciferin cleavage; inhibition, % at 10 µM; in the data active = inhibition above about 50%
SENP8 block-2 = human SENP8 protease inhibitors, primary screen, biochemical, fluorescence, Nedd8 protein substrate, uHTS; Sentrin-specific protease 8 (Homo sapiens), Q96LD8; inhibition, % at 20 µM; recombinant SENP8; 360,000 compounds, 0.64% hits; in the data active = inhibition mostly above about 40%, no sharp cut-off; inactive = mostly below about 27%
SENP6 inh = SENP6 protease inhibitors, primary screen, biochemical, luminescence, uHTS. Sentrin-specific protease 6 (Homo sapiens), Q9GZR1. Recombinant SENP6 catalytic domain, aminoluciferin luminescence. inhibition, % at 10 µM. 330,000 compounds, 1.8% hits;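 active = inhibition above about 50% at the single tested dose, limit read from the data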;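 also: plate controls were DMSO wells with enzyme for no effect and DMSO wells lacking enzyme for full effect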
Target sequence (Q9GZR1 628-1112 limits assumed): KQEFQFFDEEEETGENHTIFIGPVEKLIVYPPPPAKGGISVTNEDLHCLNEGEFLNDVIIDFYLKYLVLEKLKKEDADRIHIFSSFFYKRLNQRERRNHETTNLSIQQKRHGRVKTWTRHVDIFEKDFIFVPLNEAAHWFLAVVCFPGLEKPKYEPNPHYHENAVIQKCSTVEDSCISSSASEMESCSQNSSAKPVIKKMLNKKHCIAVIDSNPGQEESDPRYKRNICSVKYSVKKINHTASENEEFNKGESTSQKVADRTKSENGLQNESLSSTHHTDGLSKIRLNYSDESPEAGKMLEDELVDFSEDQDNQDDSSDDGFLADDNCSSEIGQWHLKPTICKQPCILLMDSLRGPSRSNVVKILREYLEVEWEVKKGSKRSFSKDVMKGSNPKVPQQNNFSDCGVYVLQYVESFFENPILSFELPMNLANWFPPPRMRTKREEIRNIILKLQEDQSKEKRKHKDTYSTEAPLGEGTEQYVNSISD
Starred values were filed as active, the others as inactive; i = inactive; / = no result shown.

SMILES | UBC13 inh | Apaf1 inhib | SENP7 block | SENP8 block-1 | SENP8 block-2 | SENP6 inh
Cc1cc(C(=O)COC(=O)c2ccccc2Br)c(C)n1CC1CCCO1 (centres undefined) | -6 | 7 | 94* | 93* | 9 | 95*
CCOc1ccc(NC(=O)c2sc3nc(C)nc(N4CCOCC4)c3c2C)cc1 | 0 | 11 | -5 | -3 | -1 | -10
COc1cc(NC(=O)C(C)Oc2ccccc2)ccc1NC(=O)COc1ccccc1 (centres undefined) | 8 | 15 | -5 | -2 | -7 | -11
CC(=O)c1ccc(O[C@@H]2O[C@H](CO)[C@@H](O)[C@H](O)[C@H]2O)cc1 | 7 | 10 | 3 | -4 | / | -7
Cc1c(C(=O)O/N=C(\N)c2ccccn2)cccc1[N+](=O)[O-] | -11 | 3 | 85* | 78* | 6 | 79*
c1ccc(-c2cc3cc4c(cc3cn2)OCO4)cc1 | 17 | 22 | 90* | 80* | -24 | 86*
CCCCCCN(C(=O)CCCCCN1C(=O)NC(c2ccc(-c3ccccc3)cc2)C(C(=O)OCc2ccccc2)=C1C)C(C)C(=O)NCCCC (centres undefined) | 2 | 17 | -7 | 15 | / | -2
CC(=O)[C@H]1[C@H](c2cccc(Cl)c2)C(C#N)(C#N)[C@@H]2c3ccccc3C=CN21 | -7 | 56* | 8 | 0 | / | 67*
CN1C(=O)/C(=C/c2cccc([N+](=O)[O-])c2)C(=O)N1c1ccccc1 | -18 | 10 | 7 | -1 | 45* | -6
CCc1nc2ccc(C(=O)NCCCn3ccnc3)cn2c1N(C)Cc1nccs1 | / | / | / | / | 6 | /
CC(=O)Nc1ccc(C(=O)NCC(=O)OCc2ccccc2F)cc1 | -4 | -5 | -6 | 3 | 10 | 11
CC(=O)[C@H]1[C@@H]2C(=O)N(c3cccc(Cl)c3)C(=O)[C@@H]2[C@H]2c3ccccc3C=CN21 | -23 | 73* | 34 | 27 | -198 | 53*
Cc1cccc(NC(=O)c2cnc3ccccn3c2=O)c1 | -17 | 4 | 67* | 67* | -42 | 81*
CC(=O)N1CCc2c(sc(NC(=O)C3CC3)c2-c2nc3ccccc3s2)C1 | -2 | 72* | 26 | 26 | -353 | 68*
COc1ccc(C2C(C#N)=C(/N=C/N3CCN(C)CC3)OC3=C2C(=O)CC(C)(C)C3)cc1OC (centres undefined) | -3 | -15 | 50* | -7 | 5 | -27
CC(CCC(C)C(C)(C)C)[C@@H]1CC[C@H]2C3C[C@H](OS(O)(=S)=S)[C@H]4C[C@H](OS(O)(=S)=S)[C@@H](OS(O)(=S)=S)C[C@]4(C)[C@H]3CC[C@]12C (some centres undefined) (tested in a mixture with another compound) | -25 | 87* | 8 | 54* | 1 | -2
CC(C(=O)O)N1C(=O)/C(=C/C=C/c2ccco2)SC1=S (centres undefined) | 35 | 47* | -6 | 1 | 26 | -103
COc1cc(OC)c2c(=O)cc(-c3cccnc3)oc2c1 | / | / | / | / | -309 | /
Cc1ccc(C)c(N=Nc2ccc(O)c3ncccc23)c1 | -150 | -8 | -1 | 0 | 34 | 4
c1ccc(-c2nnc3n2-c2ccccc2SC3)cc1 | 2 | -5 | 9 | -4 | 6 | -4
Cn1c(=O)cc(Nc2ccccc2)c2c(=O)n(-c3ccccc3)c(=O)n(-c3ccccc3)c21 | -1 | -12 | -1 | 1 | 21 | -15
CCCCCC#CCC#CCC#CCC#CCCCC(=O)O | 28 | 41* | -2 | 0 | / | -24
Cc1ccc(C)c(S(=O)(=O)N(C)c2ccc(OC(=O)C3CCN(C(=O)Nc4ccccc4)CC3)cc2)c1 | / | / | / | / | -1 | /
CCCCCc1cc(=O)oc2c(C(CCN3CCCC(C)C3)c3ccc4c(c3)OCO4)c(OC)cc(OC)c12 (centres undefined) | -8 | 66* | -4 | -17 | -152 | -13
N#C/C(=C\c1ccc(O)c(O)c1)C(=O)N1CCCC1 | -15 | 2 | 0 | -4 | 0 | 12
SMILES | UBC13 inh | Apaf1 inhib | SENP7 block | SENP8 block-1 | SENP8 block-2 | SENP6 inh
Cc1nc2c(c(C)nn2-c2ccccc2)c(C)c1CCC(=O)Nc1ccc(CN2CCCC2)cc1 | 31 | -2 | 12 | 0 | -274 | 6
Cc1ccc2c(c1)-c1c(ssc1=S)C(C)(C)N2C(=O)CSc1nncn1C | -11 | 8 | -2 | 5 | 43* | 15
CC1=C(C(=O)Nc2cccc(C(=O)NC3CCCCC3C)c2)SCCO1 (centres undefined) | -1 | -5 | -4 | 4 | -2 | -8
O=C1c2ccccc2C(=O)C2OC12 (centres undefined) | -58 | 37 | 5 | 6 | / | 37
COc1cccc(NC(=O)CN2C(=O)C(=O)N(C3CCCC3)C2=O)c1 | -2 | -5 | 6 | 1 | 2 | 14
C#CCn1cc(C=C2C(=O)c3ccccc3C2=O)c2ccccc21 | / | / | / | / | 38* | /
CCc1cc2c(=O)c(-c3nc(C)cs3)coc2cc1O | 0 | -8 | 77* | 38 | -16 | 66*
NC(N)=Nc1cc2ccccc2c2ccccc12 | -5 | 77* | 23 | 23 | / | 42
Cc1ccc(S(=O)(=O)Nc2ccccn2)cc1[N+](=O)[O-] | 2 | -5 | -3 | 4 | 16 | -10
O=C(O)c1ccc(-c2cccc([N+](=O)[O-])c2)o1 | -10 | -11 | -8 | -9 | 31 | -10
Cc1ccc(C(=O)COC(=O)c2cccc(O)c2)s1 | -1 | -6 | 95* | 83* | -4 | 93*
O=C(O)c1ccc(-c2nc(-c3ccccc3)cs2)cc1 | -3 | 10 | 89* | 92* | -87 | 97*
CC[C@H]1OC(=O)[C@H](C)[C@@H](O[C@H]2C[C@@](C)(OC)[C@@H](O)[C@H](C)O2)[C@H](C)[C@@H](O[C@@H]2O[C@H](C)C[C@H](N(C)C)[C@H]2O)[C@](C)(O)C[C@@H](C)C(=NOCOCCOC)[C@H](C)[C@@H](O)[C@]1(C)O | 5 | -1 | -1 | 2 | 9 | 4
COc1ccc(N2CCN(C(=O)c3ccc(C)c(Cl)c3)CC2)cc1 | 5 | 0 | 0 | 5 | 40* | 9
O=C(OCc1cc(Cl)ccc1OC(F)F)c1ccc([N+](=O)[O-])o1 | -6 | 66* | 4 | 14 | / | 17
COCc1c(C(=O)Nc2ccc3nc(N4CCOCC4)sc3c2)oc2ccccc12 | 8 | 26 | -8 | -15 | -123 | 0
O=C(Nc1ccc(O)c(C(=O)O)c1)Oc1ccccc1 | 14 | -2 | 56* | 60* | -297 | 76*
CCOc1cc(CNCCO)cc(Br)c1OCc1ccc(Cl)cc1Cl | 56* | 38 | -5 | -10 | 21 | -20
Nc1ccc(N=Nc2ccccc2)c2ccccc12 | -139 | 19 | 11 | -8 | 24 | -3
Cc1cc(NN)nc(NS(=O)(=O)c2ccccc2Cl)n1 | -1 | -4 | 7 | 4 | 12 | 7
COC(=O)C1=C(C(=O)OC)SC(=C2C(=S)C(C)(C)N(C(=O)C3CC3)c3ccccc32)S1 | -80 | -2 | 10 | -5 | 42* | 10
COc1ccc(CCN(C)CC(O)c2ccccc2)cc1OC (centres undefined) | -5 | -1 | 7 | -3 | 20 | 8

From PubChem
